Tests used:
M14 = experiment: Antiproliferative activity against human M14 cells after 72 hrs by CellTiter 96 aqueous nonradioactive cell proliferation assay; assay type: functional, cell-based; settings: M14, 72 h
In short: (§1)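 Antiproliferation in cultured tumour cells, at least 3 replicate wells per concentration per experiment. NCI-H460 came from ATCC. M14, NCI/ADR-RES, OVCAR-4, HCT-15, ACHN and SF-295 came from the National Cancer Institute. IC50 reported from single experiments where no SD is given.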

NCI-H460 = experiment: Antiproliferative activity against human NCI-H460 cells after 72 hrs by CellTiter 96 aqueous nonradioactive cell proliferation assay; assay type: functional, cell-based; settings: NCI-H460, 72 h; in short: as §1
[1] = Plasma concentration in Crl:NU(NCr)-Foxn1 nu mouse at 40 mg/kg, ip injected via vehicle consisting 45% propylene glycol, <3 % tween-20, 20% PEG400, 20% ethanol by LC-MS analysis; assay type: ADME, organism-based; settings: in vivo
In short: (§2)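 Male Nu/Nu mice, some bearing NCI-H460 or LOX-IMVI xenografts, given a single ip dose at 3 mL/kg. Organic vehicle components were dissolved first, with the aqueous part added gradually. Mice were euthanized at 1 h or 3 h. Cardiac blood was taken into NaEDTA/NaF plasma separator tubes. Quantification used loratadine internal standard against a spiked blank-plasma curve. Tumours were run as duplicate ~200 mg samples homogenized in 3% SDS and extracted twice with ethyl acetate, assuming 1 g tissue = 1 mL.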

[2] = Time at which plasma concentration stays above NCI-H460 IC50 in Crl:NU(NCr)-Foxn1 nu mouse xenografted with human NCI-H460 cells at 40 mg/kg, ip injected via vehicle consisting 40% propylene glycol, 20% tween-20, 20% PEG400, and 20% ethanol by LC-MS analysis; assay type: ADME, organism-based; settings: in vivo
[3] = Time at which plasma concentration stays above NCI-H460 IC50 in Crl:NU(NCr)-Foxn1 nu mouse xenografted with human NCI-H460 cells at 40 mg/kg, ip injected via vehicle consisting 40.5% propylene glycol, 2.7% tween-20, 31.5% PEG400, 15.3% ethanol and 10% water by LC-MS analysis; assay type: ADME, organism-based; settings: in vivo
[4] = Plasma concentration in Crl:NU(NCr)-Foxn1 nu mouse at 40 mg/kg, ip injected via vehicle consisting 40% propylene glycol, 20% tween-20, 20% PEG400, 20% ethanol […] by LC-MS analysis; assay type: ADME, organism-based; settings: in vivo; in short: as §2
[5] = Plasma concentration in Crl:NU(NCr)-Foxn1 nu mouse at 40 mg/kg, ip injected via vehicle consisting 25% propylene glycol, 20% tween-20, 20% PEG400, 20% ethanol by LC-MS analysis; assay type: ADME, organism-based; settings: in vivo; in short: as §2
[6] = Ratio of plasma concentration in Crl:NU(NCr)-Foxn1 nu mouse at 75 to 100 mg/kg, ip injected via vehicle consisting 40.5% propylene glycol, 2.7% tween-20, 31.5% PEG400, 15.3% ethanol and 10% water measured at 6 hrs post injection to IC50 for human NCI-H460 cells; assay type: ADME, organism-based; settings: in vivo
[7] = Ratio of plasma concentration in Crl:NU(NCr)-Foxn1 nu mouse at 40 mg/kg, ip injected via vehicle consisting 40.5% propylene glycol, 2.7% tween-20, 31.5% PEG400, 15.3% ethanol and 10% water measured at 30 mins post injection to IC50 for human NCI-H460 cells; assay type: ADME, organism-based; settings: in vivo, 0.5 h
[8] = Ratio of plasma concentration in Crl:NU(NCr)-Foxn1 nu mouse at 40 mg/kg, ip injected via vehicle consisting 40.5% propylene glycol, 2.7% tween-20, 31.5% PEG400, 15.3% ethanol and 10% water measured at 1 hr post injection to IC50 for human NCI-H460 cells; assay type: ADME, organism-based; settings: in vivo
OVCAR-4 = experiment: Antiproliferative activity against taxane-resistant human OVCAR4 cells after 72 hrs by CellTiter 96 aqueous nonradioactive cell proliferation assay; assay type: functional, cell-based; settings: OVCAR-4, 72 h; in short: as §1
EKVX = experiment: Antiproliferative activity against taxane-resistant human EKVX cells after 72 hrs by CellTiter 96 aqueous nonradioactive cell proliferation assay; assay type: functional, cell-based
NCI/ADR-RES = experiment: Antiproliferative activity against taxane-resistant human NCI/ADR-RES cells after 72 hrs by CellTiter 96 aqueous nonradioactive cell proliferation assay; assay type: functional, cell-based; in short: as §1
ACHN = experiment: Antiproliferative activity against taxane-resistant human ACHN cells after 72 hrs by CellTiter 96 aqueous nonradioactive cell proliferation assay; assay type: functional, cell-based; in short: as §1
HCT-15 = experiment: Antiproliferative activity against taxane-resistant human HCT15 cells after 72 hrs by CellTiter 96 aqueous nonradioactive cell proliferation assay; assay type: functional, cell-based; settings: HCT-15, 72 h; in short: as §1
UO-31 = experiment: Antiproliferative activity against taxane-resistant human UO31 cells after 72 hrs by CellTiter 96 aqueous nonradioactive cell proliferation assay; assay type: functional, cell-based; settings: UO-31, 72 h
SF-295 = experiment: Antiproliferative activity against taxane-resistant human SF295 cells after 72 hrs by CellTiter 96 aqueous nonradioactive cell proliferation assay; assay type: functional, cell-based; settings: SF-295, 72 h; in short: as §1
[9] = Drug uptake in tumor of human LOXIMVI cells xenografted in Crl:NU(NCr)-Foxn1 nu mouse at 40 mg/kg, ip measured at 3 hrs post injection by LC-MS analysis; assay type: ADME, organism-based, Neoplasm; settings: in vivo; in short: as §2
[10] = Drug uptake in tumor of human NCI-H460 cells xenografted in Crl:NU(NCr)-Foxn1 nu mouse at 40 mg/kg, ip measured at 3 hrs post injection by LC-MS analysis; assay type: ADME, organism-based, Neoplasm; settings: in vivo; in short: as §2

| SMILES | IC50 (NCI-H460) | IC50 (M14) | other results |
| --- | --- | --- | --- |
| C=CC[C@H]1C[C@]2([C@@H](C)Cc3ccc(OC)c(N4CCOCC4)c3)OCOC2=CC1=O | > 20000 nM | > 20000 nM |  |
| C=CC[C@H]1C[C@]2([C@@H](C)Cc3ccc(OC)c(OC)c3)OCOC2=CC1=O |  | 110 nM | Drug uptake [1]: Active; Time [2]: 1 h; Time [3]: 3 h; Drug uptake [4]: Active; Drug uptake [5]: Not Active; Ratio [6]: > 4; Ratio [7]: > 6; Ratio [8]: > 3 |
| C=CC[C@H]1C[C@]2([C@@H](C)Cc3ccc(OC)c(Cl)c3)OCOC2=CC1=O | 640 nM | 240 nM |  |
| C=CC[C@H]1C[C@]2([C@H](C)Cc3c(F)cc(OC)cc3F)OCOC2=CC1=O | 2500 nM | 320 nM |  |
| C=CC[C@H]1C[C@]2(CCc3ccc(OC)c(OC)c3)OCOC2=CC1=O | 3200 nM | 2000 nM |  |
| C=CC[C@H]1C[C@]2([C@@H](C)Cc3ccccc3)OCOC2=CC1=O | 9700 nM | 5100 nM |  |
| C=CC[C@H]1C[C@]2([C@@H](C)Cc3ccc(OC(F)(F)F)cc3)OCOC2=CC1=O | 3800 nM | > 20000 nM |  |
| C=CC[C@H]1C[C@]2([C@@H](C)Cc3ccc(OC(C)=O)cc3)OCOC2=CC1=O | > 20000 nM | > 20000 nM |  |
| C=CC[C@H]1C[C@]2(C(CC)Cc3ccc(OC)c(OC)c3)OCOC2=CC1=O (mixture of isomers) | 11000 nM | 2600 nM |  |
| C=CC[C@H]1C[C@]2([C@@H](C)Cc3ccc(OC)nc3)OCOC2=CC1=O | 330 nM | 180 nM |  |
| C=CC[C@H]1C[C@]2([C@@H](C)Cc3ccc(O)cc3)OCOC2=CC1=O | > 20000 nM | > 20000 nM |  |
| C=CC[C@@H]1C[C@]2([C@@H](C)Cc3ccc(OC)c(OC)c3)OCOC2=CC1=O | > 4000 nM | > 4000 nM |  |
| CC(=O)O[C@H]1C(=O)[C@@]2(C)[C@H]([C@H](OC(=O)c3ccccc3)[C@]3(O)C[C@H](OC(=O)[C@H](O)[C@@H](NC(=O)c4ccccc4)c4ccccc4)C(C)=C1C3(C)C)[C@]1(OC(C)=O)CO[C@@H]1C[C@@H]2O [PACLITAXEL] |  |  | IC50 (OVCAR-4): > 600 nM; IC50 (EKVX): 150 nM; IC50 (NCI/ADR-RES): > 9000 nM; IC50 (ACHN): 80 nM; IC50 (HCT-15): 190 nM; IC50 (UO-31): 240 nM; IC50 (SF-295): 56 nM |
| C=CC[C@H]1C[C@]2([C@H](C)Cc3ccc(OC)c(F)c3F)OCOC2=CC1=O | 3300 nM | 3800 nM |  |
| C=CC[C@H]1C[C@]2([C@@H](C)Cc3ccc(OC)c(C(=O)NC)c3)OCOC2=CC1=O | 1100 nM | 1400 nM |  |
| C=CC[C@@H]1C[C@]2([C@H](C)Cc3ccc(OC)c(OC)c3)OCOC2=CC1=O | > 4000 nM | > 4000 nM |  |
| C=CC[C@H]1C[C@]2([C@@H](C)Cc3cnc(OC)c(OC)c3)OCOC2=CC1=O | > 20000 nM | > 20000 nM |  |
| C=CC[C@H]1C[C@]2([C@@H](C)Cc3ccc(OC)c(C)c3)OCOC2=CC1=O | 630 nM | 410 nM |  |
| C=CC[C@H]1C[C@]2(C(C)Cc3ccc(F)cc3)OCOC2=CC1=O (stereo partly drawn) | > 20000 nM | > 20000 nM |  |
| C=CC[C@H]1C[C@]2([C@@H](C)Cc3cc(C)c(OC)cc3F)OCOC2=CC1=O | 650 nM | 230 nM |  |
| C=CC[C@H]1C[C@]2([C@@H](C)Cc3cccc(OC)c3)OCOC2=CC1=O | 10600 nM | 8800 nM |  |
| C=CC[C@H]1C[C@]2(C(C)Cc3cc(C(N)=O)c(OC)cc3F)OCOC2=CC1=O (stereo partly drawn) | 330 nM | 4 nM |  |
| C=CC[C@H]1C[C@]2([C@@H](C)Cc3ccc(OC)c(C#N)c3)OCOC2=CC1=O | 340 nM | 180 nM |  |
| C=CC[C@H]1C[C@]2([C@@H](C)Cc3cnc(OC)cc3F)OCOC2=CC1=O | > 20000 nM | 8000 nM |  |

The remaining compounds from weak to strong by IC50 (NCI-H460), led by results:

| IC50 (NCI-H460) | SMILES | IC50 (M14) | other results |
| --- | --- | --- | --- |
| 320 nM | C=CC[C@H]1C[C@]2([C@H](C)Cc3ccc(OC)c(OC)c3)OCOC2=CC1=O | 300 nM |  |
| 310 nM | C=CC[C@H]1C[C@]2([C@@H](C)Cc3ccc(OC)c(NC(C)=O)c3)OCOC2=CC1=O | 85 nM |  |
| 280 nM | C=CC[C@H]1C[C@]2(C(C)Cc3ccc(OCC)cc3)OCOC2=CC1=O (stereo partly drawn) | 650 nM |  |
| 180 nM | C=CC[C@H]1C[C@]2(C(C)Cc3ccc(OC)c(N)c3)OCOC2=CC1=O (stereo partly drawn) | 49 nM |  |
| 160 nM | C=CC[C@H]1C[C@]2([C@@H](C)Cc3cc(N)c(OC)cc3F)OCOC2=CC1=O | 29 nM |  |
| 150 nM | C=CC[C@H]1C[C@]2([C@@H](C)Cc3cc(C#N)c(OC)cc3F)OCOC2=CC1=O | 37 nM |  |
| 120 nM | C=CC[C@H]1C[C@]2([C@@H](C)Cc3cc(OC)c(OC)cc3F)OCOC2=CC1=O | 14 nM |  |
| 120 nM | C=CC[C@H]1C[C@]2([C@H](C)Cc3ccc(OC)cc3)OCOC2=CC1=O | 81 nM |  |
| 110 nM | C=CC[C@H]1C[C@]2(C(C)Cc3ccc(OC)c(OC(C)=O)c3)OCOC2=CC1=O (stereo partly drawn) | 16 nM |  |
| 94 nM | C=CC[C@H]1C[C@]2([C@@H](C)Cc3ccc(OC)cc3F)OCOC2=CC1=O | 14 nM | Drug uptake [9]: Active |
| 90 nM | C=CC[C@H]1C[C@]2([C@@H](C)Cc3ccc(OC)cc3)OCOC2=CC1=O | 20 nM |  |
| 90 nM | C=CC[C@H]1C[C@]2([C@@H](C)Cc3ccc(OC)c(F)c3)OCOC2=CC1=O | 8 nM |  |
| 80 nM | C=CC[C@H]1C[C@]2([C@@H](C)Cc3ccc(OC)c(O)c3)OCOC2=CC1=O | 8 nM |  |
| 71 nM | C=CC[C@H]1C[C@]2([C@@H](C)Cc3cc(NC(C)=O)c(OC)cc3F)OCOC2=CC1=O | 52 nM |  |
| 66 nM | C=CC[C@H]1C[C@]2([C@@H](C)Cc3ccc(OC)c(C(N)=O)c3)OCOC2=CC1=O | 12 nM |  |
| 59 nM | C=CC[C@H]1C[C@]2([C@@H](C)Cc3cc(F)c(OC)cc3F)OCOC2=CC1=O | 30 nM | Drug uptake [10]: Active |
| 35 nM | C=CC[C@H]1C[C@]2([C@H](C)Cc3cc(F)c(OC)cc3F)OCOC2=CC1=O | 10 nM |  |
| 33 nM | C=CC[C@H]1C[C@]2([C@@H](C)Cc3cc(O)c(OC)cc3F)OCOC2=CC1=O | 9 nM |  |
